Laboratory results taken from ChEMBL document CHEMBL1154852, “Design, synthesis and pharmacological screening of potential anticonvulsant agents using hybrid approach” (Eur J Med Chem, 2010).

Columns and labels:
Mus musculus [1] = test: Toxicity in ip dosed Swiss albino mouse assessed as decrease in locomotor activity after 30 mins by actophotometer; format: organism-based; settings: in vivo, 0.5 h
Summary of the method: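 Actophotometer test in six mice per group, dosed 10 or 30 mg/kg i.p.; vehicle control 0.2% Tween 80 (0.3 ml/kg); diazepam 5 mg/kg as standard. Scored 30 min after dosing: beam interruptions counted over 10 min after 1 min acclimatization, before versus after treatment. Mean ± SEM.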

Mus musculus [2] = test: Toxicity in ip dosed Swiss albino mouse assessed as assessed as decrease in fall of time after 30 mins by rotarod test; format: organism-based; settings: in vivo, 0.5 h
Mus musculus [3] = test: Anticonvulsant activity in Swiss albino mouse assessed as reduction of supramaximal electroshock-induced hind limb tonic extension response at 30 mg/kg, ip administered 30 mins before SME challenge measured after 1 hr; format: functional, Hindlimb; settings: route intraperitoneal
Summary of the method: (§1)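 Swiss albino mice of either sex, 30–35 g, n=6 per group, dosed 10 or 30 mg/kg i.p.; diazepam 5 mg/kg as standard. After 1 h, electroshock 42 mA for 0.2 s via ear electrodes. Readout: duration of hind limb extension phase (sec). Mean ± SEM; one-way ANOVA with Student–Newman–Keuls test.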

Mus musculus [4] = test: Anticonvulsant activity in Swiss albino mouse assessed as inhibition of isoniazide hydrazone-induced seizure at 30 mg/kg, ip administered 30 mins before isoniazide hydrazone challenge measured after 1 hr; format: functional; settings: route intraperitoneal
Summary of the method: (§2)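 Swiss albino mice, 30–35 g, given test drug 10 or 30 mg/kg i.p.; INH 250 mg/kg i.p. injected 30 min later. Animals showing excitement, myoclonic jerks, clonic and maximal seizures grouped, n=6. Readout: reduction of seizure duration (sec). Reference standard diazepam. Mean ± SEM; one-way ANOVA with Student–Newman–Keuls test.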

Mus musculus [5] = test: Anticonvulsant activity in Swiss albino mouse assessed as reduction of supramaximal electroshock-induced hind limb tonic extension response at 10 mg/kg, ip administered 30 mins before SME challenge measured after 1 hr; format: functional, Hindlimb; settings: route intraperitoneal; summary of the method: as §1
Mus musculus [6] = test: Anticonvulsant activity in Swiss albino mouse assessed as inhibition of isoniazide hydrazone-induced seizure at 10 mg/kg, ip administered 30 mins before isoniazide hydrazone challenge measured after 1 hr; format: functional; settings: route intraperitoneal; summary of the method: as §2

For `CN1C(=O)CN=C(c2ccccc2)c2cc(Cl)ccc21` [DIAZEPAM], the Activity (Mus musculus [1]) was “Non-toxic” and the Activity (Mus musculus [2]) was “Non-toxic”.

With `COc1ccc(C2Nc3ccccc3N=C3C2SC(/C=C/c2ccccc2)N3NC(=O)c2c(C)csc2NC(=O)c2ccccc2)cc1` (stereo not drawn) the Activity (Mus musculus [1]) was “Non-toxic”, the Activity (Mus musculus [3]) was 14.907 s and the Activity (Mus musculus [4]) was 108.5 s. For the same compound, the Activity (Mus musculus [2]) was “Non-toxic”, the Activity (Mus musculus [5]) was 15.328 s and the Activity (Mus musculus [6]) was 101.83 s.

`Cc1csc(NC(=O)c2ccccc2)c1C(=O)NN1C2=Nc3ccccc3NC(c3ccccc3Cl)C2SC1/C=C/c1ccccc1` (stereo not drawn) was tested, and the Activity (Mus musculus [1]) was “Non-toxic”, the Activity (Mus musculus [3]) was 13.632 s and the Activity (Mus musculus [4]) was 83.33 s. For the same compound, the Activity (Mus musculus [2]) was “Non-toxic”, the Activity (Mus musculus [5]) was 14.54 s and the Activity (Mus musculus [6]) was 81.833 s.

With `Cc1csc(NC(=O)c2ccccc2)c1C(=O)NN1C2=Nc3ccccc3NC(c3cccc([N+](=O)[O-])c3)C2SC1/C=C/c1ccccc1` (stereo not drawn) the Activity (Mus musculus [1]) was “Non-toxic”, the Activity (Mus musculus [3]) was 14.907 s and the Activity (Mus musculus [4]) was 78.833 s. The Activity (Mus musculus [2]) was “Non-toxic”, the Activity (Mus musculus [5]) was 15.328 s and the Activity (Mus musculus [6]) was 71.33 s.

`Cc1csc(NC(=O)c2ccccc2)c1C(=O)NN1C2=Nc3ccccc3NC(c3ccccc3O)C2SC1/C=C/c1ccccc1` (stereo not drawn) was tested, and the Activity (Mus musculus [1]) was “Non-toxic”, the Activity (Mus musculus [3]) was 14.263 s and the Activity (Mus musculus [4]) was 87.667 s. The Activity (Mus musculus [2]) was “Non-toxic”, the Activity (Mus musculus [5]) was 13.228 s and the Activity (Mus musculus [6]) was 85.5 s.

In the case of `Cc1csc(NC(=O)c2ccccc2)c1C(=O)NN1C2=Nc3ccccc3NC(c3ccc(F)cc3)C2SC1/C=C/c1ccccc1` (stereo not drawn), the Activity (Mus musculus [1]) was “Non-toxic”, the Activity (Mus musculus [3]) was 15.408 s and the Activity (Mus musculus [4]) was 74 s. For the same compound, the Activity (Mus musculus [2]) was “Non-toxic”, the Activity (Mus musculus [5]) was 16.442 s and the Activity (Mus musculus [6]) was 69.833 s.

In the case of `Cc1csc(NC(=O)c2ccccc2)c1C(=O)NN1C2=Nc3ccccc3NC(c3ccc(N(C)C)cc3)C2SC1/C=C/c1ccccc1` (stereo not drawn), the Activity (Mus musculus [1]) was “Non-toxic”, the Activity (Mus musculus [3]) was 13 s and the Activity (Mus musculus [4]) was 95.33 s. The Activity (Mus musculus [2]) was “Non-toxic”, the Activity (Mus musculus [5]) was 13.355 s and the Activity (Mus musculus [6]) was 92.33 s.
